The record followed here is BindingDB's records for doi:10.1021/jm9008532 (Universite Catholique De Louvain, 2009).

The target in the experiment is T1, Fatty-acid amide hydrolase 1 (Homo sapiens, UniProt O00519).
T1 sequence (O00519 whole entry): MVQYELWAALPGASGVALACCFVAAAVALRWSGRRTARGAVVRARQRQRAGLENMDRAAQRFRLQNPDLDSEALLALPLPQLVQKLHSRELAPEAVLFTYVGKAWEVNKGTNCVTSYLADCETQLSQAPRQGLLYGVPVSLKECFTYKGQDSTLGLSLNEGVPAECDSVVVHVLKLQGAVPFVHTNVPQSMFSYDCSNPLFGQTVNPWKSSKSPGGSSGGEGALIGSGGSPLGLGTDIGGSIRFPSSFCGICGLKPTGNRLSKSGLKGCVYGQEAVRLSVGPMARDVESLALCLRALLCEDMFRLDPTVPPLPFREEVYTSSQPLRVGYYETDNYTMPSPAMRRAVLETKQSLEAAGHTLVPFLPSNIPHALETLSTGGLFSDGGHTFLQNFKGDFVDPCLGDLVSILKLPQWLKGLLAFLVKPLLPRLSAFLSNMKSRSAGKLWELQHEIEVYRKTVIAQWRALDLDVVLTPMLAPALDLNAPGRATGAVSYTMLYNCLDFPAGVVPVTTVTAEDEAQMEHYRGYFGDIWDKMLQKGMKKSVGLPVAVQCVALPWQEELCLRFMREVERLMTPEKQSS
In words: Inhibition of human recombinant FAAH using [3H]anandamide by competitive hydrolysis assay. An outline of the steps:
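Compounds were added in DMSO, with DMSO alone as control, plus [3H]-AEA at 2 μM final, 37 °C for 10 min. The reaction was stopped on ice with cold chloroform/methanol (1:1), and the aqueous phase was counted by LSC with the buffer-only blank subtracted. IC50 is the mean of three independent experiments.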

The term IC50 denotes the concentration at which inhibition is half-maximal.

With `CC(=O)O[C@@H]1[C@@H]([C@@H](C)OC(=O)CCc2ccccc2)C(=O)N1C(=O)CCc1ccccc1` [1-(3-Phenylpropanoyl)-(3R,4R)-3-[1(R)-(3-phenylpropanoyloxy)-ethyl]-4-(acetoxy)-azetidin-2-one], the IC50 came to 2190 nM.
